In publication PMC6102747 (Molecular Medicine Reports, 2018):
Where “and” joins values, the source holds several entries; their conditions need not be identical. Equal values may be shown once. Read-outs that look alike come from different tables or passages of the source.

How the values were obtained:
[1] = test system: Cyp3a1; assay: RT-qPCR mRNA expression in small intestine and liver; type: in vivo, rats; conditions: KET 75 mg/kg i.g. 7 days, vs control, P<0.001
[2] = test system: Cyp3a2; assay: as above; type: in vivo, rats; conditions: KET 75 mg/kg i.g. 7 days, vs control, P<0.001
[3] = test system: P-gp; assay: Western blot protein expression in small intestine and liver; type: in vivo, rats; conditions: rat, in vivo
[4] = test system: Mdr1; assay: RT-qPCR mRNA expression in small intestine and liver; type: in vivo, rats; conditions: VER 4 mg/kg i.g. 7 days, vs control, P<0.001
How it was run: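 Rats, 3 per group, dosed once daily for 7 days: phosphate buffer 5 ml/kg i.v., test compound 2.5/5/10 mg/kg i.v. in phosphate buffer, ketoconazole 75 mg/kg i.g. in olive oil, or verapamil 4 mg/kg i.g. in water. Olive oil 5 ml/kg gavaged 30 min after day-7 dose. Killed 24 h post-dose after overnight fast; liver and intestinal mucosa snap-frozen. qPCR: 40 cycles, 58°C annealing; 2−ΔΔCq.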

[5] = healthy volunteers, cited from earlier work

## CC(=O)N1CCN(c2ccc(OCC3COC(Cn4ccnc4)(c4ccc(Cl)cc4Cl)O3)cc2)CC1 (stereo not shown) [KET, ketoconazole, reference compound]
[1]; liver
  decrease in Cyp3a1 mRNA expression: 78.64%
[1]; small intestine
  decrease in Cyp3a1 mRNA expression: 78.27%
[2]; liver
  decrease in Cyp3a2 mRNA expression: 87.39%
[2]; small intestine
  decrease in Cyp3a2 mRNA expression: 70.09%

## COc1ccc(CCN(C)CCCC(C#N)(c2ccc(OC)c(OC)c2)C(C)C)cc1OC (stereo not shown) [VER, verapamil, reference compound]
[3]
  decrease in P-gp protein expression: 85.02% and 84.54%
[4]; liver
  decrease in Mdr1 mRNA expression: 84.33%
[4]; small intestine
  decrease in Mdr1 mRNA expression: 65.32%

## O=c1c(O)c(-c2ccc(O)c(O)c2)oc2cc(O)cc(O)c12 [quercetin]
[5]; CsA 30 min following quercetin administration
  increase in AUC of CsA: 36%
[5]; CsA 3 days following quercetin administration
  increase in AUC of CsA: 47%
[5]; co-administration of quercetin (5 mg/kg) and CsA
  increase in AUC of CsA: 18%
